Molecules are shown by their SMILES.

One assay concerns the target T1, Prostaglandin E synthase (Homo sapiens, UniProt O14684).
T1 sequence (O14684 whole entry): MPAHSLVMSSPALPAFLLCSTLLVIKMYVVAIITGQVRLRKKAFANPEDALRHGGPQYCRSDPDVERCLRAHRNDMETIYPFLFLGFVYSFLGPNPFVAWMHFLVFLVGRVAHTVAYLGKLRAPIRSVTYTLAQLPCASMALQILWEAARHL
The assay is described as follows: Inhibition of mPGES-1 in microsomal membranes isolated from interleukin-1beta-stimulated human A549 cells using PGH2 as substrate assessed as PGE2 formation preincubated for 15 mins followed by substrate addition measured after 1 min by RP-HPLC analysis. Format: cell membranes. In short, it runs like this: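 A549 cells kept 16 h in DMEM with 2% FCS, then 1 ng/ml IL-1β for 72 h. Cells homogenized and sonicated, microsomes obtained by centrifugation at 10,000 × g then 174,000 × g. Microsomes in 0.1 M potassium phosphate pH 7.4 with 2.5 mM glutathione, preincubated 15 min with compound or 0.3% DMSO. 20 µM PGH₂ (final) for 1 min at 4 °C. Stopped with FeCl₂/citric acid containing 11β-PGE₂, solid-phase extraction, RP-HPLC with UV at 195 nm.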

Assay [1] has as its target T2, Polyunsaturated fatty acid 5-lipoxygenase (Homo sapiens, UniProt P09917).
T2 sequence (P09917 whole entry): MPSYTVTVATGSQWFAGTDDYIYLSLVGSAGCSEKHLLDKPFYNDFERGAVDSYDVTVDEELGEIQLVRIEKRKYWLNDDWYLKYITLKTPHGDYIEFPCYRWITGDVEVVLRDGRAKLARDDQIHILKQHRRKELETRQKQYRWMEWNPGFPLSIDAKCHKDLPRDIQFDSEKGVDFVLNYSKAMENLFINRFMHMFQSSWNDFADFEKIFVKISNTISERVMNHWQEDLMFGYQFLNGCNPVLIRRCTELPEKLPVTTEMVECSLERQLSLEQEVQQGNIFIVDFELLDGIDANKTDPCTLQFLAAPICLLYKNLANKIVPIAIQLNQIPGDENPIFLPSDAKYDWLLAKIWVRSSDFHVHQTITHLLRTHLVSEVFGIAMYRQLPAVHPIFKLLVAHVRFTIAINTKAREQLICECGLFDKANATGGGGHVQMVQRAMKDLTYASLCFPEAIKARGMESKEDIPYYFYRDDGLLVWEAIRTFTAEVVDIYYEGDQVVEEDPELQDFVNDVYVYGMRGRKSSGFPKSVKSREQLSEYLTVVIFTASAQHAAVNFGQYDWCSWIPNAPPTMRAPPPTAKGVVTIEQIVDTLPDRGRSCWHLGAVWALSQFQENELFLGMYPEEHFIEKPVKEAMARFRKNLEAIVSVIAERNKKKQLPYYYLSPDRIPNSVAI
The assay is described as follows: Inhibition of recombinant human 5-LO expressed in Escherichia coli BL21 using arachidonic acid as substrate assessed as formation of all-trans isomer of LTB4, 5-H(P)ETE preincubated for 5 to 10 mins followed by substrate addition measured after 10 mins by HPLC analysis.

Assay [2] has as its target T3, Polyunsaturated fatty acid 5-lipoxygenase (Homo sapiens) (UniProt P09917).
T3 sequence (whole entry): T2 sequence (P09917 whole entry)
The assay is described as follows: Inhibition of recombinant human 5-LO expressed in Escherichia coli BL21 using arachidonic acid as substrate assessed as remaining activity at 10 uM preincubated for 5 to 10 mins followed by substrate addition measured after 10 mins by HPLC analysis relative to control. The method in brief:
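5-LO expressed in E. coli BL21 from pT3-5-LO plasmid at 37 °C, then partially purified. Enzyme with compound held 5–10 min at 4 °C, prewarmed 30 s at 37 °C. Reaction started with 2 mM CaCl₂ plus 20 µM AA, stopped after 10 min at 37 °C with ice-cold methanol. All-trans LTB₄ isomers and 5-H(P)ETE quantified by HPLC. BWA4C used as control.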

Assay [3] deals with T2, Polyunsaturated fatty acid 5-lipoxygenase. The assay is described as follows: Inhibition of 5-LO in ionophore A23187-stimulated human PMNL using arachidonic acid as substrate assessed as formation of LTB4, 5(S),12(S)-DiHETE, 5-H(p)ETE preincubated for 15 mins followed by substrate and ionophore addition measured after 10 mins by HPLC analysis.
Assay [4] deals with T3, Polyunsaturated fatty acid 5-lipoxygenase (Homo sapiens). Nature of the assay: Inhibition of 5-LO in ionophore A23187-stimulated human PMNL using arachidonic acid as substrate assessed as remaining activity at 10 uM preincubated for 15 mins followed by substrate and ionophore addition measured after 10 mins by HPLC analysis relative to control. The method in brief:
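Human PMNL isolated by dextran sedimentation, density-gradient centrifugation and hypotonic erythrocyte lysis. 5 × 10⁶ cells/ml in PBS pH 7.4 with 1 mg/ml glucose and 1 mM CaCl₂. Compounds preincubated 15 min at 37 °C, then ionophore A23187 plus 20 µM AA for 10 min at 37 °C. Stopped with methanol/HCl, PGB₁ internal standard. 5-LO metabolites analysed by HPLC. BWA4C used as control.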

The next assay relates to Jurkat. The assay is described as follows: Cytotoxicity against human Jurkat cells assessed as induction of cell death after 48 hrs by MTT assay. Format: functional, cell-based. The method in brief: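 Jurkat T cells grown in RPMI 1640 with 10% heat-inactivated FCS, 10 mM HEPES, penicillin/streptomycin at 37 °C, 5% CO₂. Seeded at 2 × 10⁴ per well. Compounds or 0.3% DMSO vehicle added for 48 h. MTT then added until blue staining, cells lysed overnight in 10% SDS/20 mM HCl, absorbance read at 570 nm. Three to four independent experiments.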

For assay [5], the target named is Prostaglandin G/H synthase 1 (Homo sapiens, UniProt P23219). The assay is described as follows: Inhibition of COX-1 in human platelet using arachidonic acid as substrate assessed as formation of 12-HHT preincubated for 10 mins followed by substrate addition measured after 5 mins by HPLC analysis.
Assay [6] has as its target T2, Polyunsaturated fatty acid 5-lipoxygenase. Nature of the assay: Inhibition of 5-LO in human PMNL using arachidonic acid as substrate preincubated for 10 mins followed by substrate addition measured after 10 mins by HPLC analysis.
Assay [7] has the same target. Nature of the assay: Inhibition of recombinant human 5-LO expressed in Escherichia coli BL21 using arachidonic acid as substrate assessed as formation of LTB4, 5(S),12(S)-DiHETE, 5-H(p)ETE preincubated for 5 to 10 mins followed by substrate addition measured after 10 mins by HPLC.

Prostaglandin G/H synthase 1, sequence (P23219 whole entry): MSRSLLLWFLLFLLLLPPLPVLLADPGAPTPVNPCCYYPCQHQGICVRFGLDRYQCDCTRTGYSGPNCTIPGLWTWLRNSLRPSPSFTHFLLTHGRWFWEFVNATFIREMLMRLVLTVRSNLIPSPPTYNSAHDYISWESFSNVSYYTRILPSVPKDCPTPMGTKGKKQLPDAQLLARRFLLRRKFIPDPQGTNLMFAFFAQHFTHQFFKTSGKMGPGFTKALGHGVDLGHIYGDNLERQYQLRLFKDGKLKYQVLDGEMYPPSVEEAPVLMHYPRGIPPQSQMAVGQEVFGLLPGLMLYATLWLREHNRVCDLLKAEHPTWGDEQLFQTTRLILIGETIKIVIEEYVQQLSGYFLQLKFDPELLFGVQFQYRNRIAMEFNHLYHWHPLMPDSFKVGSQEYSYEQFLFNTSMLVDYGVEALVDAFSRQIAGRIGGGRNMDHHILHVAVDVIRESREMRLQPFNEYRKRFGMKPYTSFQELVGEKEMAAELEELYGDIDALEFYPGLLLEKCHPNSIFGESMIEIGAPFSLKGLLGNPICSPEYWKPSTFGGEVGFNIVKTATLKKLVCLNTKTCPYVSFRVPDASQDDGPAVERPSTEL

For `CC(C)C(=O)c1c2c(c(O)c3c1OC1=C(C(=O)C(C)(C)C(=O)C1(C)C)C3C(C)C)C(C(C)C)C1=C(O2)C(C)(C)C(=O)C(C)(C)C1=O` (centres undefined), the IC50 (on Prostaglandin E synthase; in assay [1]; in assay [3]) was over 10 µM throughout. The values for the Activity in assay [2] and in [4] were 95% and 69.5%, respectively. The EC50 in the assay on Jurkat came out at 17.1 µM.
As to `CC(C)C(C1=C(O)C(C)(C)C(=O)C(C)(C)C1=O)c1c(O)c(C(=O)c2ccccc2)c(O)c(C(C2=C(O)C(C)(C)C(=O)C(C)(C)C2=O)C(C)C)c1O` (centres undefined), the IC50 at Prostaglandin E synthase is 5 µM; in assay [1], over 10 µM; in assay [3], over 10 µM. The results for the Activity in assay [2] and in [4] were 82.9% and 69.7%, respectively. Moreover, the EC50 in the assay on Jurkat was over 30 µM.
For the molecule `CC(C)C(=O)c1c(O)c([C@H](C2=C(O)C(C)(C)C(=O)C(C)(C)C2=O)C(C)C)c(O)c([C@H](C2=C(O)C(C)(C)C(=O)C(C)(C)C2=O)C(C)C)c1O` [MYRTUCOMMULONE A], the IC50 at Prostaglandin E synthase was determined as 1 µM; in assay [1], 15 µM; in [3], 3.2 µM; in [5] it was 17 µM; in assay [6], 1.8 µM; in assay [7], 5 µM. In addition, the EC50 with Jurkat was determined as 2.4 µM.
For the molecule `CC(C)C(C1=C(O)CC(C)(C)CC1=O)c1c(O)c(C(C2=C(O)CC(C)(C)CC2=O)C(C)C)c(O)c(C(C2=C(O)CC(C)(C)CC2=O)C(C)C)c1O` (centres undefined), the results for the IC50 (on Prostaglandin E synthase; in assay [1]; in assay [3]) were 0.68 µM, 2.8 µM and over 10 µM, respectively. In addition, the Activity in [4] amounted to 83.5%. Moreover, the EC50 in the assay with Jurkat amounted to 6.2 µM.
As for `CC(C)C(C1=C(O)CC(C)(C)CC1=O)c1c(O)c(C(=O)c2ccccc2)c(O)c(C(C2=C(O)CC(C)(C)CC2=O)C(C)C)c1O` (centres undefined), the IC50 on Prostaglandin E synthase was 3.5 µM; in assay [1], 8.6 µM; in [3], over 10 µM. In [4], the Activity is 66.1%. Besides, the EC50 with Jurkat is 4.4 µM.
